Data: ChEMBL document CHEMBL4609977, “Synthesis of natural product-like polyprenylated phenols and quinones: Evaluation of their neuroprotective activities” (Bioorg Med Chem, 2020)

Experiments:
[1] = target: T1, Amine oxidase [flavin-containing] B (Homo sapiens, UniProt P27338); assay: (§1) Inhibition of recombinant human MAO-B expressed in baculovirus infected BTI insect cells assessed as reduction in formation of 4-quinolinol using kynuramine as substrate preincubated with substrate for 10 mins followed by enzyme addition and measured after 20 mins by fluorescence based microplate reader assay
T1 sequence (P27338 whole entry): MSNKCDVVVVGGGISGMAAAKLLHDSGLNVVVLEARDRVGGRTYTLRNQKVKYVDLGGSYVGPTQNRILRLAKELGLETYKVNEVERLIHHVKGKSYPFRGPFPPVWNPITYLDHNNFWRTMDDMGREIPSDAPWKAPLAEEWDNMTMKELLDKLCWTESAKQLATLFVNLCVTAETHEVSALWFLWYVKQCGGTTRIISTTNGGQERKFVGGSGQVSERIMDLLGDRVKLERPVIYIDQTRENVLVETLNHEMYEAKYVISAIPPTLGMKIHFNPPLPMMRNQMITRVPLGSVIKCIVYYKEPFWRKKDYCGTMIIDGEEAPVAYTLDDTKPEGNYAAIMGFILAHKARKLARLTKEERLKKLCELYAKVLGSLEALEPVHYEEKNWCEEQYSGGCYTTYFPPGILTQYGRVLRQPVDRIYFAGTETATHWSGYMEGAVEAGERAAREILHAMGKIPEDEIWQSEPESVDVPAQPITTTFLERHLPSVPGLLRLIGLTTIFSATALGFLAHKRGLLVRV

[2] = target: T1, Amine oxidase [flavin-containing] B; assay: as §1, with “4-quinolinol at 25 uM” for “4-quinolinol”, “assay relative to control” for “assay”
[3] = Cytotoxicity against human SH-SY5Y cells assessed as cell viability at 5 uM measured after 24 hrs by MTT assay relative to control; type: cell-based; conditions: read-out: Activity
How it was run: (§2)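 SH-SY5Y cells (ECACC) were seeded at 5.0 × 10⁴ cells/well and grown 24 h in E-MEM/F12 with 0.3% FBS. Compound in DMSO (final <0.5%) was added in serum-free medium without H₂O₂ and incubated 24 h at 37 °C, 5% CO₂. Viability was read by MTT (5 mg/mL, 24 h, A595). Mean ± SD, n = 3.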

[4] = Cytotoxicity against human SH-SY5Y cells assessed as cell viability at 10 uM measured after 24 hrs by MTT assay relative to control; type: cell-based; conditions: read-out: Activity; how it was run: as §2
[5] = Solubility of compound at >=25 uM; type: physicochemical
SH-SY5Y [6] = assay: Neuroprotective activity against H2O2-induced cytotoxicity in human SH-SY5Y cells assessed as increase in cell viability at 10 uM measured after 24 hrs by MTT assay relative to H2O2-treated control; type: functional
How it was run: (§3)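 SH-SY5Y cells were seeded at 5.0 × 10⁴ cells/well and given 24 h attachment. Compound (DMSO final <0.5%) and H₂O₂ (final 500 μM) were added together in serum-free E-MEM/F12 and left 24 h at 37 °C, 5% CO₂. Viability was by MTT (5 mg/mL, 24 h, absorbance 595 nm). Luteolin was the positive control. Mean ± SD, n = 3; one-way ANOVA with Dunnett's test against H₂O₂ alone.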

SH-SY5Y [7] = assay: Neuroprotective activity against H2O2-induced cytotoxicity in human SH-SY5Y cells assessed as increase in cell viability measured after 24 hrs by MTT assay; type: functional, cell-based; how it was run: as §3
SH-SY5Y [8] = assay: Cytotoxicity against human SH-SY5Y cells assessed as effect on cell viability at 10 uM measured after 24 hrs by MTT assay; type: cell-based; how it was run: as §2
[9] = target: T1, Amine oxidase [flavin-containing] B; assay: Mixed inhibition of recombinant human MAO-B expressed in baculovirus infected BTI insect cells at 0.32 to 2.6 uM by Lineweaver-Burk plot analysis
[10] = target: T1, Amine oxidase [flavin-containing] B; assay: Tight-binding competitive inhibition of recombinant human MAO-B expressed in baculovirus infected BTI insect cells at varying substrate concentration and IC50 of compound by tight-binding inhibition based assay
How it was run: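 For recombinant human MAO-B with kynuramine as substrate (fluorescent 4-quinolinol read-out), IC50 values were determined at different substrate concentrations and then plotted against substrate concentration to assess tight-binding competitive inhibition.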

[11] = target: T1, Amine oxidase [flavin-containing] B; assay: Mixed inhibition of recombinant human MAO-B expressed in baculovirus infected BTI insect cells at 0.7 to 2.8 uM by Lineweaver-Burk plot analysis

| SMILES | IC50 ([1]; read-out: IC50) [µM] | inhibition at 25 µM [2] [%] | further results |
| --- | --- | --- | --- |
| CC(C)=CCC/C(C)=C/CC/C(C)=C/Cc1c(C)cc(O)cc1O | 9.2 | 96.4 | viability at 24 h, 5 µM [3]: 63%; viability at 24 h, 10 µM [4]: 60% |
| COc1c(C)c(C/C=C(\C)CC/C=C(\C)CCC=C(C)C)c(OC)c(OC)c1OC |  | 15.2 |  |
| CC(C)=CCC/C(C)=C/Cc1c(C)c(C=O)c(O)c(C/C=C(\C)CCC=C(C)C)c1O |  | 48.1 | IC50 [1]: Nd(Insoluble); solubility [5]: Insoluble |
| CC(C)=CCc1c(C)cc(O)cc1O |  | 4.2 |  |
| COc1cc(C)c(C/C=C(\C)CC/C=C(\C)CCC=C(C)C)c(OC)c1 |  | 10.8 |  |
| CC(C)=CCc1c(O)cc(O)c(C=O)c1C |  | 36.3 |  |
| CC(C)=CCC/C(C)=C/CC/C(C)=C/Cc1c(C)cc(O)c(O)c1O | 1.3 | 97.8 | Activity (SH-SY5Y [6]): >20%; Activity (SH-SY5Y [7]): Dose-dependent effect; Activity (SH-SY5Y [8]): Non-Toxic; inhibition (INH) [9]: Active; inhibition (INH) [10]: Active |
| CC(C)=CCC/C(C)=C/Cc1c(O)cc(O)c(C=O)c1C | 19.7 | 77.4 |  |
| CC(C)=CCC/C(C)=C/Cc1c(C)cc(O)cc1O |  | 30.7 |  |
| CC(C)=CCC/C(C)=C/CC/C(C)=C/Cc1c(O)cc(O)c(C(=O)O)c1C | 26.5 | 49.2 |  |
| CC(C)=CCC/C(C)=C/CC1=C(C)C(=O)C(O)=C(O)C1=O | 1.4 | 92.2 |  |
| CC(C)=CCC/C(C)=C/CC/C(C)=C/Cc1c(O)cc(O)c(C=O)c1C | 2.3 | 91.2 | Activity (SH-SY5Y [6]): >20%; Activity (SH-SY5Y [7]): Dose-dependent effect; Activity (SH-SY5Y [8]): Non-Toxic |
| CC(C)=CCC/C(C)=C/Cc1c(C)cc(O)c(O)c1O | 10.5 | 88.7 |  |
| COc1c(C)c(C/C=C(\C)CCC=C(C)C)c(OC)c(OC)c1OC |  | 38 |  |
| COc1cc(C)c(C/C=C(\C)CC/C=C(\C)CCC=C(C)C)c(OC)c1OC |  | 34.9 |  |
| COc1cc(C)c(CC=C(C)C)c(OC)c1 |  | 5.4 |  |
| CC(C)=CCC/C(C)=C/CC/C(C)=C/CC1=C(C)C(=O)C(O)=C(O)C1=O | 1.3 | 93.1 | Activity (SH-SY5Y [6]): >20%; Activity (SH-SY5Y [7]): Dose-dependent effect; Activity (SH-SY5Y [8]): Non-Toxic; inhibition (INH) [11]: Active; inhibition (INH) [10]: Active |
| CC(C)=CCc1c(C)c(C=O)c(O)c(CC=C(C)C)c1O | 5.5 | 84.7 |  |
| COc1c(C)c(CC=C(C)C)c(OC)c(OC)c1OC |  | 7.2 |  |
| CC(C)=CCc1c(C)cc(O)c(O)c1O |  | 32.7 |  |
| CC(C)=CCc1c(O)cc(O)c(C(=O)O)c1C |  | 16.3 |  |
| CC(C)=CCC/C(C)=C/CC/C(C)=C/Cc1c(C)c(C=O)c(O)c(C/C=C(\C)CC/C=C(\C)CCC=C(C)C)c1O |  | 48.8 | IC50 [1]: Nd(Insoluble); solubility [5]: Insoluble |
| COc1cc(C)c(CC=C(C)C)c(OC)c1OC |  | 18.6 |  |
| CC(C)=CCC1=C(C)C(=O)C(O)=C(O)C1=O |  | 38.3 |  |
| COc1cc(C)c(C/C=C(\C)CCC=C(C)C)c(OC)c1OC |  | 5.9 |  |
| CC(C)=CCC/C(C)=C/Cc1c(O)cc(O)c(C(=O)O)c1C |  | 31.2 |  |
